ChEMBL document CHEMBL1240400, “Comparative in vitro activities of nemonoxacin (TG-873870), a novel nonfluorinated quinolone, and other quinolones against clinical isolates” (2010)
In brackets after ≈: the same amount, converted by molar mass.

Experiments:
Assay type in all cases: functional
Escherichia coli [1] = assay: Antibacterial activity against ciprofloxacin resistant Escherichia coli by broth dilution method
Procedure, shortened: (§1)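 Clinical isolates tested by CLSI broth microdilution in panels holding serial twofold drug dilutions in cation-adjusted Mueller-Hinton broth. Final inoculum 5 × 10^5 CFU/ml was made from a 0.5 McFarland suspension. Plates were incubated overnight at 35°C in ambient air, and the MIC was read as the lowest concentration inhibiting growth. Quality control strains were included in each run.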

Escherichia coli [2] = assay: Antibacterial activity against ciprofloxacin susceptible Escherichia coli by broth dilution method
Procedure, shortened: (§2)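 Broth microdilution per CLSI in panels spanning a dilution range of each agent. Cation-adjusted Mueller-Hinton broth, final inoculum 5 × 10^5 CFU/ml from a 0.5 McFarland suspension. Incubated overnight at 35°C in ambient air, with quality control strains in each run. MIC reported; values at or below the lowest concentration tested are given as that concentration.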

Klebsiella pneumoniae = assay: Antibacterial activity against Klebsiella pneumoniae by broth dilution method; procedure, shortened: as §2
Enterobacter cloacae = assay: Antibacterial activity against Enterobacter cloacae by broth dilution method
Proteus mirabilis = assay: Antibacterial activity against Proteus mirabilis by broth dilution method
Citrobacter freundii = assay: Antibacterial activity against Citrobacter freundii by broth dilution method; procedure, shortened: as §2
Acinetobacter baumannii = assay: Antibacterial activity against Acinetobacter baumannii by broth dilution method; procedure, shortened: as §2
Pseudomonas aeruginosa = assay: Antibacterial activity against Pseudomonas aeruginosa by broth dilution method
Staphylococcus aureus [3] = assay: Antibacterial activity against methicillin susceptible Staphylococcus aureus by broth dilution method
Staphylococcus aureus [4] = assay: Antibacterial activity against ciprofloxacin susceptible and methicillin resistant Staphylococcus aureus by broth dilution method; procedure, shortened: as §1
Staphylococcus aureus [5] = assay: Antibacterial activity against ciprofloxacin and methicillin resistant Staphylococcus aureus by broth dilution method; procedure, shortened: as §1
Staphylococcus = assay: Antibacterial activity against methicillin resistant coagulase negative Staphylococcus by broth dilution method
[6] = system: Staphylococcus epidermidis; assay: Antibacterial activity against methicillin resistant coagulase negative Staphylococcus epidermidis by broth dilution method
Enterococcus faecalis [7] = assay: Antibacterial activity against Enterococcus faecalis by broth dilution method
Enterococcus faecalis [8] = assay: Antibacterial activity against vancomycin resistant Enterococcus faecalis by broth dilution method
Enterococcus faecium [9] = assay: Antibacterial activity against Enterococcus faecium by broth dilution method; procedure, shortened: as §1
Enterococcus faecium [10] = assay: Antibacterial activity against vancomycin resistant Enterococcus faecium by broth dilution method; procedure, shortened: as §1
Streptococcus pneumoniae [11] = assay: Antibacterial activity against Levofloxacin susceptible Streptococcus pneumoniae by broth dilution method
Procedure, shortened: (§3)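 Streptococcus pneumoniae clinical isolates tested by CLSI broth microdilution. A 0.5 McFarland suspension was diluted into Mueller-Hinton broth with 3% lysed horse blood, then tested against serial drug dilutions. Plates were incubated overnight at 35°C in ambient air, and the MIC was read as the lowest inhibitory concentration. Quality control strains were included in each run.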

Streptococcus pneumoniae [12] = assay: Antibacterial activity against Levofloxacin resistant Streptococcus pneumoniae by broth dilution method; procedure, shortened: as §3
Streptococcus pyogenes = assay: Antibacterial activity against Streptococcus pyogenes by broth dilution method
Procedure, shortened: (§4)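 Streptococci were tested by CLSI broth microdilution in Mueller-Hinton broth with 3% lysed horse blood, seeded from a 0.5 McFarland suspension. Incubated overnight at 35°C in ambient air, with quality control strains in each run. MIC taken over a per-agent dilution range.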

Streptococcus agalactiae = assay: Antibacterial activity against Streptococcus agalactiae by broth dilution method; procedure, shortened: as §4
Streptococcus viridans = assay: Antibacterial activity against Streptococcus viridans by broth dilution method; procedure, shortened: as §4
Haemophilus influenzae = assay: Antibacterial activity against Haemophilus influenzae by broth dilution method
Procedure, shortened: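 Broth microdilution per CLSI using Haemophilus Test Medium broth, seeded from a 0.5 McFarland suspension. Incubated overnight at 35°C in ambient air, with quality control strains in each run. MIC read against a tested dilution range; values at the low limit are given as the lowest concentration.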

Neisseria gonorrhoeae [13] = assay: Antibacterial activity against ciprofloxacin resistant Neisseria gonorrhoeae isolates by broth dilution method
Procedure, shortened: (§5)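 Neisseria gonorrhoeae clinical isolates tested by CLSI broth microdilution in Mueller-Hinton broth with 3% lysed horse blood, inoculated from a 0.5 McFarland suspension. Plates were incubated overnight at 35°C in 5% CO2, and the MIC was read as the lowest inhibitory concentration. Quality control strains were included in each run.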

Neisseria gonorrhoeae [14] = assay: Antibacterial activity against levofloxacin resistant Neisseria gonorrhoeae isolates by broth dilution method; procedure, shortened: as §5
Neisseria gonorrhoeae [15] = assay: Antibacterial activity against moxifloxacin resistant Neisseria gonorrhoeae isolates by broth dilution method; procedure, shortened: as §5

CCN1CCN(C(=O)N[C@@H](C(=O)N[C@@H]2C(=O)N3[C@@H]2SC(C)(C)[C@@H]3C(=O)O)c2ccccc2)C(=O)C1=O [PIPERACILLIN]
MIC (Escherichia coli [1]): 2 µg/mL (≈ 3.86 µM)
MIC90 (Escherichia coli [1]): 0.5 µg/mL (≈ 0.966 µM)
MIC50 (Escherichia coli [2]): > 128 µg/mL
MIC90 (Escherichia coli [2]): > 128 µg/mL
MIC50 (Klebsiella pneumoniae): > 128 µg/mL
MIC90 (Klebsiella pneumoniae): > 128 µg/mL
MIC50 (Enterobacter cloacae): > 128 µg/mL
MIC90 (Enterobacter cloacae): > 128 µg/mL
MIC50 (Proteus mirabilis): 32 µg/mL (≈ 61.8 µM)
MIC90 (Proteus mirabilis): > 128 µg/mL
MIC50 (Citrobacter freundii): 16 µg/mL (≈ 30.9 µM)
MIC90 (Citrobacter freundii): > 128 µg/mL
MIC50 (Acinetobacter baumannii): > 128 µg/mL
MIC90 (Acinetobacter baumannii): > 128 µg/mL
MIC50 (Pseudomonas aeruginosa): 128 µg/mL (≈ 247 µM)
MIC90 (Pseudomonas aeruginosa): > 128 µg/mL

CC(=O)NC[C@H]1CN(c2ccc(N3CCOCC3)c(F)c2)C(=O)O1 [LINEZOLID]
MIC50 (Staphylococcus aureus [3]): 2 µg/mL (≈ 5.93 µM)
MIC90 (Staphylococcus aureus [3]): 2 µg/mL (≈ 5.93 µM)
MIC50 (Staphylococcus aureus [4]): 2 µg/mL (≈ 5.93 µM)
MIC90 (Staphylococcus aureus [4]): 2 µg/mL (≈ 5.93 µM)
MIC50 (Staphylococcus aureus [5]): 2 µg/mL (≈ 5.93 µM)
MIC90 (Staphylococcus aureus [5]): 2 µg/mL (≈ 5.93 µM)
MIC50 (Staphylococcus): 1 µg/mL (≈ 2.96 µM)
MIC90 (Staphylococcus): 2 µg/mL (≈ 5.93 µM)
MIC50 [6]: 1 µg/mL (≈ 2.96 µM)
MIC90 [6]: 2 µg/mL (≈ 5.93 µM)
MIC50 (Enterococcus faecalis [7]): 1 µg/mL (≈ 2.96 µM)
MIC90 (Enterococcus faecalis [7]): 2 µg/mL (≈ 5.93 µM)
MIC50 (Enterococcus faecalis [8]): 1 µg/mL (≈ 2.96 µM)
MIC90 (Enterococcus faecalis [8]): 2 µg/mL (≈ 5.93 µM)
MIC50 (Enterococcus faecium [9]): 2 µg/mL (≈ 5.93 µM)
MIC90 (Enterococcus faecium [9]): 2 µg/mL (≈ 5.93 µM)
MIC50 (Enterococcus faecium [10]): 2 µg/mL (≈ 5.93 µM)
MIC90 (Enterococcus faecium [10]): 2 µg/mL (≈ 5.93 µM)
MIC50 (Streptococcus pneumoniae [11]): 1 µg/mL (≈ 2.96 µM)
MIC90 (Streptococcus pneumoniae [11]): 1 µg/mL (≈ 2.96 µM)
MIC50 (Streptococcus pneumoniae [12]): 1 µg/mL (≈ 2.96 µM)
MIC90 (Streptococcus pneumoniae [12]): 1 µg/mL (≈ 2.96 µM)
MIC50 (Streptococcus pyogenes): 1 µg/mL (≈ 2.96 µM)
MIC90 (Streptococcus pyogenes): 1 µg/mL (≈ 2.96 µM)
MIC (Streptococcus agalactiae): 1 µg/mL (≈ 2.96 µM)
MIC50 (Streptococcus agalactiae): 1 µg/mL (≈ 2.96 µM)
MIC90 (Streptococcus agalactiae): 1 µg/mL (≈ 2.96 µM)
MIC50 (Streptococcus viridans): 1 µg/mL (≈ 2.96 µM)
MIC90 (Streptococcus viridans): 2 µg/mL (≈ 5.93 µM)

CN[C@H](CC(C)C)C(=O)N[C@H]1C(=O)N[C@@H](CC(N)=O)C(=O)N[C@H]2C(=O)N[C@H]3C(=O)N[C@H](C(=O)N[C@H](C(=O)O)c4cc(O)cc(O)c4-c4cc3ccc4O)[C@H](O)c3ccc(c(Cl)c3)Oc3cc2cc(c3O[C@@H]2O[C@H](CO)[C@@H](O)[C@H](O)[C@H]2O[C@H]2C[C@](C)(N)[C@H](O)[C@H](C)O2)Oc2ccc(cc2Cl)[C@H]1O [VANCOMYCIN]
MIC50 (Staphylococcus aureus [3]): 1 µg/mL (≈ 0.69 µM)
MIC90 (Staphylococcus aureus [3]): 1 µg/mL (≈ 0.69 µM)
MIC50 (Staphylococcus aureus [4]): 1 µg/mL (≈ 0.69 µM)
MIC90 (Staphylococcus aureus [4]): 1 µg/mL (≈ 0.69 µM)
MIC50 (Staphylococcus aureus [5]): 2 µg/mL (≈ 1.38 µM)
MIC90 (Staphylococcus aureus [5]): 2 µg/mL (≈ 1.38 µM)
MIC50 (Staphylococcus): 2 µg/mL (≈ 1.38 µM)
MIC90 (Staphylococcus): 2 µg/mL (≈ 1.38 µM)
MIC50 [6]: 2 µg/mL (≈ 1.38 µM)
MIC90 [6]: 2 µg/mL (≈ 1.38 µM)
MIC50 (Enterococcus faecalis [7]): 2 µg/mL (≈ 1.38 µM)
MIC90 (Enterococcus faecalis [7]): > 16 µg/mL
MIC50 (Enterococcus faecalis [8]): 2 µg/mL (≈ 1.38 µM)
MIC90 (Enterococcus faecalis [8]): > 16 µg/mL
MIC50 (Enterococcus faecium [9]): 8 µg/mL (≈ 5.52 µM)
MIC90 (Enterococcus faecium [9]): > 16 µg/mL
MIC50 (Enterococcus faecium [10]): 8 µg/mL (≈ 5.52 µM)
MIC90 (Enterococcus faecium [10]): > 16 µg/mL
MIC50 (Streptococcus pneumoniae [11]): 0.5 µg/mL (≈ 0.345 µM)
MIC90 (Streptococcus pneumoniae [11]): 0.5 µg/mL (≈ 0.345 µM)
MIC50 (Streptococcus pneumoniae [12]): 0.5 µg/mL (≈ 0.345 µM)
MIC90 (Streptococcus pneumoniae [12]): 0.5 µg/mL (≈ 0.345 µM)
MIC50 (Streptococcus pyogenes): 0.5 µg/mL (≈ 0.345 µM)
MIC90 (Streptococcus pyogenes): 0.5 µg/mL (≈ 0.345 µM)
MIC (Streptococcus agalactiae): 0.5 µg/mL (≈ 0.345 µM)
MIC50 (Streptococcus agalactiae): 0.5 µg/mL (≈ 0.345 µM)
MIC90 (Streptococcus agalactiae): 1 µg/mL (≈ 0.69 µM)
MIC (Streptococcus viridans): 0.5 µg/mL (≈ 0.345 µM)
MIC50 (Streptococcus viridans): 0.5 µg/mL (≈ 0.345 µM)
MIC90 (Streptococcus viridans): 1 µg/mL (≈ 0.69 µM)

CO/N=C(\C(=O)N[C@@H]1C(=O)N2C(C(=O)[O-])=C(C[N+]3(C)CCCC3)CS[C@H]12)c1csc(N)n1
MIC50 (Proteus mirabilis): ≤ 0.06 µg/mL
MIC90 (Proteus mirabilis): 8 µg/mL (≈ 16.6 µM)
MIC50 (Citrobacter freundii): ≤ 0.06 µg/mL
MIC90 (Citrobacter freundii): > 8 µg/mL
MIC50 (Acinetobacter baumannii): > 8 µg/mL
MIC90 (Acinetobacter baumannii): > 8 µg/mL
MIC50 (Pseudomonas aeruginosa): > 8 µg/mL
MIC90 (Pseudomonas aeruginosa): > 8 µg/mL
MIC50 (Haemophilus influenzae): 0.25 µg/mL (≈ 0.52 µM)
MIC90 (Haemophilus influenzae): 0.5 µg/mL (≈ 1.04 µM)

O=C(O)c1cn(C2CC2)c2cc(N3CCNCC3)c(F)cc2c1=O [CIPROFLOXACIN]
MIC50 (Staphylococcus): 0.5 µg/mL (≈ 1.51 µM)
MIC90 (Staphylococcus): > 16 µg/mL
MIC50 [6]: 0.5 µg/mL (≈ 1.51 µM)
MIC90 [6]: > 16 µg/mL
MIC50 (Escherichia coli [1]): > 16 µg/mL
MIC90 (Escherichia coli [1]): > 16 µg/mL
MIC50 (Escherichia coli [2]): 0.25 µg/mL (≈ 0.754 µM)
MIC90 (Escherichia coli [2]): 1 µg/mL (≈ 3.02 µM)
MIC50 (Klebsiella pneumoniae): 4 µg/mL (≈ 12.1 µM)
MIC90 (Klebsiella pneumoniae): > 16 µg/mL
MIC50 (Proteus mirabilis): 2 µg/mL (≈ 6.04 µM)
MIC90 (Proteus mirabilis): > 16 µg/mL
MIC50 (Citrobacter freundii): ≤ 0.06 µg/mL
MIC90 (Citrobacter freundii): 2 µg/mL (≈ 6.04 µM)
MIC50 (Streptococcus pneumoniae [12]): > 16 µg/mL
MIC90 (Streptococcus pneumoniae [12]): > 16 µg/mL
MIC50 (Streptococcus pyogenes): 1 µg/mL (≈ 3.02 µM)
MIC90 (Streptococcus pyogenes): 4 µg/mL (≈ 12.1 µM)
MIC50 (Streptococcus viridans): 1 µg/mL (≈ 3.02 µM)
MIC90 (Streptococcus viridans): 4 µg/mL (≈ 12.1 µM)
MIC50 (Acinetobacter baumannii): 4 µg/mL (≈ 12.1 µM)
MIC90 (Acinetobacter baumannii): > 16 µg/mL
MIC50 (Pseudomonas aeruginosa): 4 µg/mL (≈ 12.1 µM)
MIC90 (Pseudomonas aeruginosa): > 16 µg/mL
MIC50 (Haemophilus influenzae): 0.25 µg/mL (≈ 0.754 µM)
MIC90 (Haemophilus influenzae): 16 µg/mL (≈ 48.3 µM)
MIC (Neisseria gonorrhoeae [13]): 2 µg/mL (≈ 6.04 µM)
MIC (Neisseria gonorrhoeae [14]): 1 µg/mL (≈ 3.02 µM)
MIC (Neisseria gonorrhoeae [15]): 0.5 µg/mL (≈ 1.51 µM)
